KCNQ1 inh – inhibitors of human KCNQ1 potassium channel; P51787; CHO-K1 KCNQ1, FluxOR thallium flux fluorescence; active compounds read high; B-score at 10 µM; actives 1.3% (n = 310,000); AID 2642;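 active = compounds whose thallium flux B-score, printed positive for inhibition, exceeds three library SD while starting fluorescence stays within three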;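 note: channel opened by potassium depolarization with thallium stimulus after 20 min compound exposure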
Target sequence (P51787 whole entry, looked up): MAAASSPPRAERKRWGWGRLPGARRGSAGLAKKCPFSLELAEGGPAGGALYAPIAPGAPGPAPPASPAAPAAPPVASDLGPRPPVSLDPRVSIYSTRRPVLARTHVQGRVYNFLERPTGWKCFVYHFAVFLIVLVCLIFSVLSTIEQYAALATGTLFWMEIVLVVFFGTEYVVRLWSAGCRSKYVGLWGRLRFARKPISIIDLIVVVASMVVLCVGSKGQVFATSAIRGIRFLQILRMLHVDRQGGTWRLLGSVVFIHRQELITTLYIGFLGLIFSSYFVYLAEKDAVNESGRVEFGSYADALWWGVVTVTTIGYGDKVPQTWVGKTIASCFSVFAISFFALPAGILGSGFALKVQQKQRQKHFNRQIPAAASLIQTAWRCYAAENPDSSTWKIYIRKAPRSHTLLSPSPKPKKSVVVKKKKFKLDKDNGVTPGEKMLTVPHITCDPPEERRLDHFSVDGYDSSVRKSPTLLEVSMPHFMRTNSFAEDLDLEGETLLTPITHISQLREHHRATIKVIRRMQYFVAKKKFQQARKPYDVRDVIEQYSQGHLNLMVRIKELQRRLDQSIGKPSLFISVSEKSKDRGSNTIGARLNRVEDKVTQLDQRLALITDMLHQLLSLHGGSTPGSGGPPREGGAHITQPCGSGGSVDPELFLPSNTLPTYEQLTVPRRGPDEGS
KCNK3 inh – human KCNK3 channel inhibition, primary screen; CHO-KCNK3 thallium flux, FluxOR fluorescence; active compounds read low; O14649; actives 0.84% (n = 340,000); B-score at 10 µM;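 active = B-score under library mean minus 4 SD, starting fluorescence ratio at most library mean plus 5 SD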;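 note: more negative B-score means stronger inhibition of thallium flux through KCNK3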
hERG protect – compounds protecting human hERG from proarrhythmic drug block; CHO-hERG, FluxOR thallium flux, dofetilide IC70 present; actives 0.51% (n = 310,000); activation (rescue from dofetilide block), less the hit threshold, % at 10 µM; Q12809; AID 1511;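 active = activation above the mean of controls blocked by dofetilide plus 5 SD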;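 note: thallium influx through hERG after potassium depolarization seen as dye fluorescence rise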
Kir21 block – Kir2.1 (mouse) channel inhibition | B-score at 10 µM | HEK293-Kir2.1, FluxOR thallium flux fluorescence; active compounds read low | actives 0.85% (n = 310,000) | AID 1672 | P35561;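 active = fluorescence ratio B-score at or below minus 3 SD of library scores, with starting-brightness B-score within 2 SD, cut at about -4.2 in these data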;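 note: channel flux triggered by added potassium and thallium sulfate stimulus; B-score of peak minus minimum fluorescence over baseline after thallium stimulus; more negative B-score means stronger Kir2.1 block with less thallium influx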
KCNK9 block – human KCNK9 channel inhibition | Q9NPC2 | HEK293 KCNK9, FluxOR thallium flux fluorescence; active compounds read low | B-score at 10 µM | actives 1.2% (n = 310,000) | AID 488922;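 active = ratio B-score over 3 SD below the library mean, with starting fluorescence within 5 SD of its mean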;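 note: negative B-score means less thallium flux so channel inhibition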
KCNQ1 pot – potentiates or activates the human KCNQ1 potassium channel; P51787; CHO-K1 KCNQ1, thallium flux FluxOR fluorescence; active compounds read high; B-score at 10 µM; actives 0.35% (n = 310,000); AID 2648;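 active = fluorescence ratio B-score, a plate-corrected score, at least three library SD, with initial intensity B-score within 5 SD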
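Assay system: CHO-K1 cells stably expressing KCNQ1; Medium: assay buffer with matched DMSO; Also added: K+/Tl+ depolarizing stimulus; Dosing: single dose; Timing: dye 90 min, compound 20 min, room temperature; Measured by: kinetic FluxOR thallium fluorescence, 10-s 1-Hz baseline, 110-s post-stimulus read; Read-out: peak-minus-minimum fluorescence over initial fluorescence, negative-control normalized, B-scored.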
Numbers without * were called inactive; i = inactive; . = no result shown. Only some compounds are listed: those with a hit (about 3.7% of all), similar ones and a draw of the others.

SMILES | KCNQ1 inh | KCNK3 inh | hERG protect | Kir21 block | KCNK9 block | KCNQ1 pot
O=c1c2cc(Br)ccc2nc(-c2cccc(C(F)(F)F)c2)n1O | i | i | 73* | 0.13 | i | 99*
Cc1ccc(NC(=S)N/N=C/c2c(C)[nH]c3ccccc23)cc1 | 6* | i | -9 | -0.22 | i | i
O=C(CN1CCc2ccccc21)NC(=O)NC1CCCCC1 | i | i | -9 | 1.4 | i | i
CCCc1ccc(-c2ccc(C(=O)O)cc2)nc1 | i | i | 5.9* | 1.9 | i | i
O=S(=O)(c1cccc(-c2nnc3n2CCCCC3)c1)N1CCCC1 | i | i | -3 | 2.7 | i | i
Cc1[nH]c(=S)sc1Cc1ccc(F)cc1 | i | i | 2 | 0.86 | i | 9*
COc1cc(OC)cc(C(=O)NC(=S)N(Cc2ccccc2)C(C)C)c1 | i | i | 17* | 0.55 | i | 27*
O=C(N/N=C/c1ccc(-c2cccc([N+](=O)[O-])c2)o1)[C@H]1C[C@@H]1c1ccccc1 | i | i | -8 | -4 | -10* | i
c1ccc(C2c3[nH]c4ccccc4c3CCN2Cc2cccn2-c2ccccn2)nc1 (configuration not stated) | i | i | -19 | -0.53 | i | i
CCN1CCN(c2cc(N3CCN(C(=O)c4ccco4)CC3)c3c4c(onc24)-c2ccccc2C3=O)CC1 | 8* | i | -10 | -1.9 | i | i
CC(=O)NC1(c2ccccc2)CCN(c2cc(C)nc(-c3ccccc3)n2)CC1 | i | i | -3 | 0.07 | i | i
Cc1cc(C)c(C)c(S(=O)(=O)N2CCC(C(=O)NCCCN3CCCC3=O)CC2)c1C | . | i | . | . | . | .
CC1CCCCC1NC(=O)c1cc2c(=O)n3ccccc3nc2n1C (configuration not stated) | i | i | -11 | -0.25 | i | i
COc1ccc(NC2CCCN(C(=O)c3ccc(CSC)o3)C2)cc1OC (configuration not stated) | i | i | -6 | -0.3 | i | i
Cn1c(=S)c2[nH]c(SCCN3CCCC3)nc2n(C)c1=O | i | i | -3 | 1 | -6.9* | i
Cc1cc(Nc2ccc3c(c2)OCCO3)c2cc(Cl)ccc2n1 | i | i | -19 | -5.2* | i | i
COc1ccc(OCC(O)Cn2c(N)nc3c2c(=O)[nH]c(=O)n3C)cc1 (configuration not stated) | i | i | -8 | 1.1 | i | i
CCN(CC)S(=O)(=O)c1ccc(C(=O)Oc2cc(C)[nH]c(=O)c2[N+](=O)[O-])cc1 | i | i | -3 | 0.23 | i | i
O=[N+]([O-])c1ccc(Nc2ccc3ccccc3c2)nc1 | i | i | 5.5* | -0.36 | i | i
CCOC(=O)C1=C(C)NC(C)=C(C(=O)OCC)C1/C=C/c1ccccc1OC | i | i | -1 | 0.7 | i | i
COc1cc(CNC(C)(C)CO)cc(Br)c1OCc1ccc(Cl)cc1Cl | i | i | -27 | -10* | -6.6* | i
COc1ccc(/C=N\NC(=O)c2ccccc2Br)cc1COc1c(F)c(F)cc(F)c1F | 6* | i | -9 | -0.31 | i | i
CC1(C)CC(N=Cc2c(O)n(Cc3ccc4c(c3)OCO4)c(=O)c3ccccc23)CC(C)(C)N1 | i | i | -7 | 0.51 | i | i
Cc1cc2ncn(CS(C)(=O)=O)c2cc1C | i | i | -14 | 0.27 | i | i
Cc1ccc2nc(-c3ccc(NC(=O)c4ccco4)cc3)[nH]c2c1 | i | i | -7 | -0.31 | i | i
CCn1c(SCC(=O)Nc2nc(-c3ccc(C)cc3)cs2)nnc1-c1ccccc1 | i | i | -4 | -0.01 | i | i
O=C(NC1CCC(Oc2ccc(C(=O)O)cc2)CC1)NC12CC3CC(CC(C3)C1)C2 (configuration not stated) | . | i | . | . | . | .
CCOCCCn1c(SCC(=O)Nc2cc(C(C)(C)C)nn2-c2ccccc2)nc2ccccc2c1=O | i | i | -7 | 0.09 | -7.3* | i
COP(=O)(OC)c1nc(-c2ccc(C)cc2)oc1N1CCCCC1 | i | i | -1 | 0.67 | i | i
CC(C)C(CCNCc1ccccn1)c1ccc(Cl)cc1 (configuration not stated) | i | i | -4 | -4.4* | i | i

Bioassay records deposited in PubChem BioAssay by Johns Hopkins Ion Channel Center.
